One block for each compound: values may come before it.
Key:
[1] = tested on: Homo sapiens; test: Drug level in human plasma with chronic kidney disease assessed as 8-OH acyclovir level at 1500 mg, po every 12 hrs measured after fifth dose by LC/MS; format: ADME, organism-based; settings: in vivo, read-out: Drug uptake
Summary of the method: (§1)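 Three CKD adults (CrCl ~15–30 ml/min) fasted around the final dose. Lumbar intrathecal catheter CSF and EDTA venous blood were taken predose and at 0.5–8 h plus 12 h, then stored at −70°C. Metabolites in serum/CSF were measured by SPE with isotope-labelled internal standards, reversed-phase HPLC and positive-ion MRM MS.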

[2] = tested on: Homo sapiens; test: Ratio of Cmax in human CSF to Cmax in human plasma with chronic kidney disease assessed as 8-OH-ACV level at 1500 mg, po every 12 hrs measured after fifth dose by LC/MS; format: ADME, organism-based
[3] = tested on: Homo sapiens; test: AUC (0 to 6 hrs) in human systemic circulation with normal renal function assessed as 8-OH-ACV level at 2000 mg, po every 6 hrs measured after fifth dose by LC/MS; format: ADME, organism-based, Plasma; set-up: dose 2000 mg, time < 6 hr, route oral; settings: in vivo
Summary of the method: (§2)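 Six volunteers with normal renal function fasted from 8 h before to 2 h after the fifth dose. Intrathecal-catheter CSF and venous blood were sampled at 0–8 h and stored at −70°C. Noncompartmental Cmax, tmax and AUCτ (0–6 h) were derived; Cavg = AUCτ/τ.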

[4] = tested on: Homo sapiens; test: AUC (0 to 12 hrs) in human systemic circulation with chronic kidney disease assessed as 8-OH-ACV level at 1500 mg, po every 12 hrs measured after fifth dose by LC/MS; format: ADME, organism-based; set-up: dose 1500 mg, time < 12 hr, route oral; settings: in vivo; summary of the method: as §1
[5] = tested on: Homo sapiens; test: Cmax in human systemic circulation with chronic kidney disease assessed as 8-OH-ACV level at 1500 mg, po every 12 hrs measured after fifth dose by LC/MS; format: ADME, organism-based; set-up: dose 1500 mg, route oral; settings: in vivo; summary of the method: as §1
[6] = tested on: Homo sapiens; test: Tmax in human systemic circulation with normal renal function assessed as 8-OH-ACV level at 2000 mg, po every 6 hrs measured after fifth dose by LC/MS; format: ADME, organism-based; settings: in vivo; summary of the method: as §2
[7] = tested on: Homo sapiens; test: AUC (0 to 6 hrs) in human CSF with normal renal function assessed as 8-OH-ACV level at 2000 mg, po every 6 hrs measured after fifth dose by LC/MS; format: ADME, organism-based; set-up: dose 2000 mg, time < 6 hr, route oral; settings: in vivo; summary of the method: as §2
[8] = tested on: Homo sapiens; test: Ratio of Cmax in human CSF to Cmax in human plasma with normal renal function assessed as 8-OH-ACV level at 2000 mg, po every 6 hrs measured after fifth dose by LC/MS; format: ADME, organism-based
Summary of the method: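 For each normal-renal-function subject, the metabolite CSF Cmax was divided by the serum Cmax from samples taken 0–8 h after the fifth dose. Both were measured by LC/MS with isotope-labelled internal standards, and the ratio is given as mean ± SD.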

[9] = tested on: Homo sapiens; test: Tmax in human systemic circulation with chronic kidney disease assessed as 8-OH-ACV level at 1500 mg, po every 12 hrs measured after fifth dose by LC/MS; format: ADME, organism-based; settings: in vivo; summary of the method: as §1
[10] = tested on: Homo sapiens; test: Cmax in human systemic circulation with normal renal function assessed as 8-OH-ACV level at 2000 mg, po every 6 hrs measured after fifth dose by LC/MS; format: ADME, organism-based; set-up: dose 2000 mg, route oral; settings: in vivo; summary of the method: as §2
[11] = tested on: Homo sapiens; test: Tmax in human CSF with normal renal function assessed as 8-OH-ACV level at 2000 mg, po every 6 hrs measured after fifth dose by LC/MS; format: ADME, organism-based, Cerebrospinal fluid; settings: in vivo; summary of the method: as §2
[12] = tested on: Homo sapiens; test: Drug level in human CSF with normal renal function assessed as 8-OH acyclovir level at 2000 mg, po every 6 hrs measured after fifth dose by LC/MS; format: ADME, organism-based; settings: in vivo, read-out: Drug uptake; summary of the method: as §2
[13] = tested on: Homo sapiens; test: Cmax in human CSF with chronic kidney disease assessed as 8-OH-ACV level at 1500 mg, po every 12 hrs measured after fifth dose by LC/MS; format: ADME, organism-based, Cerebrospinal fluid; set-up: dose 1500 mg, route oral; settings: in vivo; summary of the method: as §1
[14] = tested on: Homo sapiens; test: Tmax in human CSF with chronic kidney disease assessed as 8-OH-ACV level at 1500 mg, po every 12 hrs measured after fifth dose by LC/MS; format: ADME, organism-based, Cerebrospinal fluid; settings: in vivo; summary of the method: as §1
[15] = tested on: Homo sapiens; test: Drug level in human plasma with normal renal function assessed as 8-OH acyclovir level at 2000 mg, po every 6 hrs measured after fifth dose by LC/MS; format: ADME, organism-based; settings: in vivo, read-out: Drug uptake; summary of the method: as §2
[16] = tested on: Homo sapiens; test: Cmax in human CSF with normal renal function assessed as 8-OH-ACV level at 2000 mg, po every 6 hrs measured after fifth dose by LC/MS; format: ADME, organism-based, Cerebrospinal fluid; set-up: dose 2000 mg, route oral; settings: in vivo; summary of the method: as §2
[17] = tested on: Homo sapiens; test: AUC (0 to 12 hrs) in human CSF with chronic kidney disease assessed as 8-OH-ACV level at 1500 mg, po every 12 hrs measured after fifth dose by LC/MS; format: ADME, organism-based; set-up: dose 1500 mg, time < 12 hr, route oral; settings: in vivo; summary of the method: as §1
[18] = tested on: Homo sapiens; test: Drug level in human CSF with chronic kidney disease assessed as 8-OH acyclovir level at 1500 mg, po every 12 hrs measured after fifth dose by LC/MS; format: ADME, organism-based; settings: in vivo, read-out: Drug uptake; summary of the method: as §1
[19] = AUC (0 to 12 hrs) in human CSF with chronic kidney disease at 1500 mg, po every 12 hrs measured after fifth dose by radioimmunoassay; format: ADME, organism-based; set-up: time < 12 hr, dose 1500 mg, route oral
Summary of the method: (§3)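 CKD subjects (n=3) received an oral dose every 12 h for 5 doses. CSF was drawn through an indwelling lumbar catheter predose and at 0.5, 1, 1.5, 2, 3, 4, 6, 8 and 12 h after the fifth dose. Acyclovir was quantified by automated scintillation proximity radioimmunoassay with a monoclonal antibody; the standard curve was 1.4–90 ng/ml and LLQ 14.1 ng/ml. Noncompartmental parameters were calculated over 0–12 h.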

[20] = Cmax in human systemic circulation with chronic kidney disease at 1500 mg, po every 12 hrs measured after fifth dose by radioimmunoassay; format: ADME, organism-based; set-up: dose 1500 mg, route oral; settings: plasma
Summary of the method: (§4)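 Three chronic kidney disease subjects (CrCl ∼15 to 30 ml/min) took valacyclovir 1,500 mg orally every 12 h for 5 doses, fasting from 8 h before to 2 h after the fifth dose. Plasma was drawn at 0, 0.5, 1, 1.5, 2, 3, 4, 6, 8 and 12 h. Acyclovir was measured by scintillation proximity radioimmunoassay.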

[21] = AUC (0 to 6 hrs) in human systemic circulation with normal renal function at 2000 mg, po every 6 hrs measured after fifth dose by radioimmunoassay; format: ADME, organism-based; set-up: time < 6 hr, dose 2000 mg, route oral; settings: plasma
Summary of the method: (§5)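 Six subjects with normal renal function took valacyclovir 2,000 mg orally every 6 h for 5 doses, fasting from 8 h before to 2 h after the fifth dose. Plasma was drawn at 0, 0.5, 1, 1.5, 2, 3, 4, 6 and 8 h. Acyclovir was measured by scintillation proximity radioimmunoassay (LLQ 14.1 ng/ml). Noncompartmental analysis gave AUC over 0–6 h, Cmax and tmax, with Cavg = AUCτ/τ.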

[22] = Tmax in human CSF with normal renal function at 2000 mg, po every 6 hrs measured after fifth dose by radioimmunoassay; format: ADME, organism-based, Cerebrospinal fluid
Summary of the method: (§6)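 Normal-renal-function subjects (n=6) took an oral dose every 6 h for 5 doses. Serial lumbar-catheter CSF was collected on ice predose through 8 h after the last dose. Acyclovir was assayed by scintillation proximity radioimmunoassay validated for CSF (range 1.4–90 ng/ml; 1:10 dilution; LLQ 14.1 ng/ml). Cmax, tmax and AUCτ over 0–6 h were computed noncompartmentally.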

[23] = Cmax in human CSF with chronic kidney disease at 1500 mg, po every 12 hrs measured after fifth dose by radioimmunoassay; format: ADME, organism-based, Cerebrospinal fluid; set-up: dose 1500 mg, route oral; summary of the method: as §3
[24] = Tmax in human systemic circulation with chronic kidney disease at 1500 mg, po every 12 hrs measured after fifth dose by radioimmunoassay; format: ADME, organism-based; settings: plasma; summary of the method: as §4
[25] = Drug level in human plasma with chronic kidney disease at 1500 mg, po every 12 hrs measured after fifth dose by radioimmunoassay; format: ADME, organism-based; settings: read-out: Drug uptake; summary of the method: as §4
[26] = Drug level in human plasma with normal renal function at 2000 mg, po every 6 hrs measured after fifth dose by radioimmunoassay; format: ADME, organism-based; settings: read-out: Drug uptake; summary of the method: as §5
[27] = Tmax in human systemic circulation with normal renal function at 2000 mg, po every 6 hrs measured after fifth dose by radioimmunoassay; format: ADME, organism-based; settings: plasma; summary of the method: as §5
[28] = Drug level in human CSF with chronic kidney disease at 1500 mg, po every 12 hrs measured after fifth dose by radioimmunoassay; format: ADME, organism-based; settings: read-out: Drug uptake; summary of the method: as §3
[29] = Tmax in human CSF with chronic kidney disease at 1500 mg, po every 12 hrs measured after fifth dose by radioimmunoassay; format: ADME, organism-based, Cerebrospinal fluid; summary of the method: as §3
[30] = Cmax in human CSF with normal renal function at 2000 mg, po every 6 hrs measured after fifth dose by radioimmunoassay; format: ADME, organism-based, Cerebrospinal fluid; set-up: dose 2000 mg, route oral; summary of the method: as §6
[31] = AUC (0 to 12 hrs) in human systemic circulation with chronic kidney disease at 1500 mg, po every 12 hrs measured after fifth dose by radioimmunoassay; format: ADME, organism-based; set-up: dose 1500 mg, time < 12 hr, route oral; settings: plasma; summary of the method: as §4
[32] = Cmax in human systemic circulation with normal renal function at 2000 mg, po every 6 hrs measured after fifth dose by radioimmunoassay; format: ADME, organism-based; set-up: dose 2000 mg, route oral; settings: plasma; summary of the method: as §5
[33] = Drug level in human CSF with normal renal function at 2000 mg, po every 6 hrs measured after fifth dose by radioimmunoassay; format: ADME, organism-based; settings: read-out: Drug uptake; summary of the method: as §6
[34] = AUC (0 to 6 hrs) in human CSF with normal renal function at 2000 mg, po every 6 hrs measured after fifth dose by radioimmunoassay; format: ADME, organism-based; set-up: time < 6 hr, dose 2000 mg, route oral; summary of the method: as §6

concentration [1]: 1.4 µM
Ratio [2]: 0.19
AUC [3]: 1.4 µM·h
AUC [4]: 17 µM·h
Cmax [5]: 1.6 µM
Tmax [6]: 3.5 h
AUC [7]: 0.34 µM·h
Ratio [8]: 0.2
Tmax [9]: 4 h
Cmax [10]: 0.32 µM
Tmax [11]: 2.4 h
concentration [12]: 0.06 µM
Cmax [13]: 0.29 µM
Tmax [14]: 7 h
concentration [15]: 0.24 µM
Cmax [16]: 0.062 µM
AUC [17]: 3.1 µM·h
concentration [18]: 0.26 µM
Structure (SMILES): Nc1nc2c(nc(O)n2COCCO)c(=O)[nH]1

AUC at 12 h [19]: 159 µM·h
Cmax [20]: 82 µM
AUC at 6 h [21]: 137 µM·h
Tmax [22]: 2.3 h
Cmax [23]: 16 µM
Tmax [24]: 2 h
concentration at 12 h [25]: 48 µM
concentration at 6 h [26]: 23 µM
Tmax [27]: 2.1 h
concentration at 12 h [28]: 13.3 µM
Tmax [29]: 5.3 h
Cmax [30]: 7.8 µM
AUC at 12 h [31]: 577 µM·h
Cmax [32]: 42 µM
concentration at 6 h [33]: 6.25 µM
AUC at 6 h [34]: 37 µM·h
Structure (SMILES): Nc1nc2c(ncn2COCCO)c(=O)[nH]1 [ACYCLOVIR]
